Measured values as given in ChEMBL document CHEMBL3351655, “Scaffold decoration at positions 5 and 8 of 1,2,4-triazolo[1,5-c]pyrimidines to explore the antagonist profiling on adenosine receptors: a preliminary structure-activity relationship study” (J Med Chem, 2014).

Tests used:
Adenosine receptor A1 = target: T1, Adenosine receptor A1 (Homo sapiens, UniProt P30542); assay: Displacement of [3H]CCPA from human adenosine A1 receptor expressed in CHO cells; assay type: cell-based
T1 sequence (P30542 whole entry): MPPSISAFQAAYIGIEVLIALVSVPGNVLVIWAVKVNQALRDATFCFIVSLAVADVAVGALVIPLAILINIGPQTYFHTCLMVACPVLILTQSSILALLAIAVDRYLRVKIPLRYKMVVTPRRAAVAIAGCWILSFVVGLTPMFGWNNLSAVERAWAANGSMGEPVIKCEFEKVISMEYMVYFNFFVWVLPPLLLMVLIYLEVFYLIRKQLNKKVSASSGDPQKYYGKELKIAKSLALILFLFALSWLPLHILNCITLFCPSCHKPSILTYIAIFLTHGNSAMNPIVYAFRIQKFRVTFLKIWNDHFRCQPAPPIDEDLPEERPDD
Method in brief: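 Stably transfected CHO cells were homogenised and spun at 1000g to remove nuclei and fragments. Membranes were then pelleted at 100 000g, resuspended in binding buffer, frozen in liquid nitrogen and stored. Radioligand was [³H]CCPA, with nonspecific binding defined by 1 mM theophylline.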

Adenosine receptor A2a = Adenosine receptor A2a (Homo sapiens, UniProt P29274); assay: Displacement of [3H]NECA from human adenosine A2A receptor expressed in CHO cells; assay type: cell-based
[1] = target: Adenosine receptors; A1 & A3 (Homo sapiens) (UniProt P30542+P0DMS8); assay: Selectivity ratio of Ki for human adenosine A1 receptor expressed in CHO cells to Ki for human adenosine A3 receptor expressed in CHO cells; assay type: cell-based
Adenosine receptor A2b = target: T2, Adenosine receptor A2b (Homo sapiens, UniProt P29275); assay: Antagonist activity at human adenosine A2B receptor expressed in CHO cells assessed as inhibition of NECA-stimulated adenylyl cyclase activity; assay type: functional, cell-based
T2 sequence (P29275 whole entry): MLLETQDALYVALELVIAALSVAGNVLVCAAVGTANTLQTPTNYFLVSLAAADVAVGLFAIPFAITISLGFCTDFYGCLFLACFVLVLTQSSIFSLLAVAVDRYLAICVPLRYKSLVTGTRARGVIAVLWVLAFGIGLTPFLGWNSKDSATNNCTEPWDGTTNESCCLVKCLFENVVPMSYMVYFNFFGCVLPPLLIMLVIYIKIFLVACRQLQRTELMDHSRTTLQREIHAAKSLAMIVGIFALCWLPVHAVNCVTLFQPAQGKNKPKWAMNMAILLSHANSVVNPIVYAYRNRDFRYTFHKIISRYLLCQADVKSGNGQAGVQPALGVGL
Method in brief: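 Membranes from stably transfected CHO cells, made with a single high-speed centrifugation of the homogenate. Incubated 20 min with about 150 000 cpm [α-³²P]ATP, in a mixture without EGTA and NaCl. IC50 for concentration-dependent inhibition of NECA-stimulated adenylyl cyclase was fitted with the Hill equation and converted to Ki by Cheng–Prusoff.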

CHO [2] = assay: Selectivity ratio of Ki for human adenosine A2A receptor expressed in CHO cells to Ki for human adenosine A3 receptor expressed in CHO cells; assay type: cell-based
Adenosine receptor A3 = target: T3, Adenosine receptor A3 (Homo sapiens, UniProt P0DMS8); assay: Displacement of [3H]NECA from human adenosine A3 receptor expressed in CHO cells; assay type: cell-based
T3 sequence (P0DMS8 whole entry): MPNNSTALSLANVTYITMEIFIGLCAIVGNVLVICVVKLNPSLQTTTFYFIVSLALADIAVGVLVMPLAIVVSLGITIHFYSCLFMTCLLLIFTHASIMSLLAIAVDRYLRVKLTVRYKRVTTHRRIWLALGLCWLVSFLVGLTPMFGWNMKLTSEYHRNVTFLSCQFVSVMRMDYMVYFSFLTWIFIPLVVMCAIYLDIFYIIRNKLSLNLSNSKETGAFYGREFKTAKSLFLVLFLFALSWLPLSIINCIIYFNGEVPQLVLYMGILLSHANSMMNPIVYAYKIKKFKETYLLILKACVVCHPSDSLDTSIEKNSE
Method in brief: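 Radioligand [³H]NECA was used on membranes from stably transfected CHO cells, prepared by a 1000g clearing spin then pelleting at 100 000g. Pellets were resuspended in binding buffer, frozen in liquid nitrogen and stored. Nonspecific binding was defined with 100 μM R-PIA.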

CHO [3] = assay: Selectivity ratio of Ki for human adenosine A1 receptor expressed in CHO cells to Ki for human adenosine A2A receptor expressed in CHO cells; assay type: cell-based

Sequence of Adenosine receptor A2a (P29274 whole entry): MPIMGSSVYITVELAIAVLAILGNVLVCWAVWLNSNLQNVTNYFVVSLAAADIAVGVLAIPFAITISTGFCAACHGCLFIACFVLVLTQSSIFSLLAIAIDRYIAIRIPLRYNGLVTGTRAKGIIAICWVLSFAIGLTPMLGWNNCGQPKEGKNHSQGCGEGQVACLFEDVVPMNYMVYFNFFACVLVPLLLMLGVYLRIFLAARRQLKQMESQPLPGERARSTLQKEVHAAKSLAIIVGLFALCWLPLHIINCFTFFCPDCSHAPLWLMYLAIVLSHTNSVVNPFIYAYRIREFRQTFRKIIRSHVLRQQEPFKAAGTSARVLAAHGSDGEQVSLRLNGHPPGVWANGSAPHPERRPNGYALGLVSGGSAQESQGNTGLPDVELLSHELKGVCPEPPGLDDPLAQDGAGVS

Row | Structure (SMILES) | Ki (Adenosine receptor A1) [nM] | Ki (Adenosine receptor A2a) [nM] | Ratio Ki [1] | Ki (Adenosine receptor A2b) [nM] | Ratio Ki (CHO [2]) | Ki (Adenosine receptor A3) [nM] | Ratio Ki (CHO [3])
1 | CCOC(=O)c1cnc(NCc2ccc(C)cc2)n2nc(-c3ccco3)nc12 | 1340 | 122 | 23.9 | 10000 | 2.17 | 56.1 | 11
2 | CCOC(=O)c1cnc(NC2CCCC2)n2nc(-c3ccco3)nc12 | 34.4 | 43.4 | 0.98 | 4620 | 1.24 | 35 | 0.79
3 | CCCCC(CC)CNc1ncc(C(=O)O)c2nc(-c3ccco3)nn12 (stereo unspecified) | 1780 | 33800 | 0.11 | > 10000 | 2.06 | 16400 | 0.05
4 | CCOC(=O)c1cnc(NCc2ccc(C(F)(F)F)cc2)n2nc(-c3ccco3)nc12 | 1590 | 209 | 4.92 | 2040 | 0.65 | 323 | 7.61
5 | CCOC(=O)c1cnc(SC)n2nc(-c3ccco3)nc12 | 5720 | 9500 | 2.17 | > 30000 | 3.6 | 2640 | 0.6
6 | O=C(Nc1ncc(C(=O)O)c2nc(-c3ccco3)nn12)NC1CCCCC1 | > 100000 | 24700 | > 1.68 | > 30000 | 0.42 | 59400 | > 4.05
7 | CNC(=O)c1cnc(NC(=O)Cc2ccccc2)n2nc(-c3ccco3)nc12 | 296 | 12.4 | 0.25 | 4840 | 0.01 | 1190 | 23.9
8 | CCCCCNc1ncc(C(=O)O)c2nc(-c3ccco3)nn12 | 10400 | 26900 | 0.39 | > 10000 | 1.02 | 26300 | 0.39
9 | CCOC(=O)c1cnc(NC(=O)Nc2ccccc2)n2nc(-c3ccco3)nc12 | 322 | 4.82 | 0.9 | 1900 | 0.01 | 357 | 66.8
10 | CC(C)Nc1ncc(C(=O)O)c2nc(-c3ccco3)nn12 | 4490 | 7660 | 0.26 | > 10000 | 0.44 | 17500 | 0.59
11 | CCOC(=O)c1cnc(NCc2ccc(OC)c(OC)c2)n2nc(-c3ccco3)nc12 | 315 | 116 | 8.14 | 13300 | 3 | 38.7 | 2.71
12 | CCOC(=O)c1cnc(NCc2ccccc2)n2nc(-c3ccco3)nc12 | 940 | 32 | 94 | 2510 | 3.2 | 10 | 29.4
13 | CCOC(=O)c1cnc(NCc2ccc(-c3ccccc3)cc2)n2nc(-c3ccco3)nc12 | 890 | 187 | 1.02 | > 30000 | 0.21 | 875 | 4.76
